Here are results for 24 compounds from PubChem BioAssay.

Values without a mark were called inactive. Records with an inconclusive call do not appear. Calls of active or inactive are those of the source.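 How the source made its calls, unless noted: active means growth inhibition above 25% in both replicates, a cutoff set 3 SD above the mean; inconclusive means above 25% in only one replicate; inactive means the rest.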

In general, viability refers to a read-out of living cells in per cent, often relative to untreated cells. As a reminder, the inhibition is the drop in the measured response relative to a control, in per cent.

A short description of assay [1]: S. cerevisiae growth inhibition in permissive medium (OD615), pilot counter-assay for S. cerevisiae lifespan shortening project, permissive growth control (AID 705). The conditions noted are these: OD615, 24 h, at 10 µM, stronger effect = higher value. The method in brief:
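Material: engineered DeaD yeast; Compound: one dose 10 µM, DMSO 0.25% final; Detection: absorbance (optical density) at 615 nm; Buffer or medium: permissive raffinose/galactose medium; Timing: 24 h exposure, 30 °C.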

Assay [2] is described as follows: S. cerevisiae growth inhibition in restrictive medium, OD615, pilot screen, restrictive growth control, yeast lifespan reduction project (AID 706;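 active means growth inhibition above a set limit, 3 SD over mean compound inhibition, in both replicates, cut at about 43% in these data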;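 further: modified DeaD lifespan yeast strain shifted to restrictive glucose medium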). The conditions noted are these: OD615, 48 h, at 10 µM, stronger effect = higher value. An outline of the steps:
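Buffer or medium: restrictive glucose medium (CSMM-D); test system: modified S. cerevisiae; doses: single dose of 10 µM compound final, 0.25% DMSO; schedule: 48 h compound exposure at 30 °C; detection: absorbance (optical density) measured at 615 nm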

Assay [3] in a line: doxorubicin toxicity protection in MRP-1 cells – H69AR cells, CellTiter-Glo, duplicate, MRP-1 activator project, pilot screen (AID 807;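 active means viability increase at or above a cutoff of the median across tested compounds plus 3 SD, cut at about 8.5% in these data, passing the limit was not always enough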;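 further: compound pretreatment 18-22 h then 72 h combined with doxorubicin; 0% = doxorubicin alone and 100% = vehicle without doxorubicin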). As to conditions: H69AR viability with doxorubicin, CellTiter-Glo luminescence; at 10 µM; stronger effect = higher value.
The nature of assay [4]: viability of HCT116 without oncogenic beta-catenin – human colon tumor cells, pilot screen (AID 823;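 active means cell viability at or below a set limit in both duplicate runs, the limit being the all-compound median minus 4 SD, cut at about 23% in these data, passing the limit was not always enough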;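 further: 0% = wells killed by 20 µM Hyamine and 100% = untreated DMSO cell wells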). As to conditions: HCT116 beta-catenin knockout viability, CellTiter-Glo, 60 h; at 10 µM; stronger effect = lower value. A general note: Cellular ATP, detected with luciferase, serves as a proxy for viable cell number.
Assay [5] can be described thus: viability of PTEN-null HCT116 cells – cell-based, HCT116 clonal line, CellTiter-Glo, pilot screen (AID 824;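 active means viability at or below 27.92% in each of two runs, the all-compound median minus 4 SD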;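 further: 0% = 20 µM Hyamine control and 100% = vehicle cell control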). The conditions noted are these: HCT116 PTEN-deleted viability, 60 h, at 10 µM, stronger effect = lower value.
Assay [6] is described as follows: RAM pathway blockade in budding yeast – dse1pr::URA3 reporter, 5-FOA selection, pilot screen (AID 869;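 active means inhibition over a set limit, the all-compound mean plus 3 SD, in both replicate runs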;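 further: 0% = DMSO wells with no growth and 100% = 10 µM 1-NA-PP1 with full growth; RAM network block rescues cells from 5-FOA so hits raise OD615 growth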). The conditions noted are these: S. cerevisiae dse1pr::URA3 5-FOA growth, OD615, 2 d; at 10 µM; stronger effect = higher value; strain carries analog-sensitive mutant Cbk1 kinase.
Assay [7] in a line: RAM signaling pathway blockade in yeast – S. cerevisiae, Pdr1DBD-CYC8 efflux-inhibited sensitized strain, primary screen (AID 1298;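 active means RAM network inhibition above 8.4% in each of two replicates, 3 SD over the compound average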;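 further: 0% = DMSO untreated cells without growth and 100% = 10 µM 1-NA-PP1 full growth; higher means more yeast growth rescued from 5-FOA killing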). The conditions noted are these: S. cerevisiae cbk1-as DSE1-URA3 strain, 5-FOA growth OD615, 2 d; at 50 µM; stronger effect = higher value.

As to `O=C(c1ccco1)N1CCN=C1SCc1cccc(Cl)c1`, the growth inhibition in assay [1] was -1.8%; in assay [2], 14%. For the same compound, the viability increase in assay [3] was 1.56%. Further, the viability in assay [4] is 87.3%; in assay [5], 91.9%. Moreover, the inhibition in assay [6] was 0.89%. For the same compound, in assay [7], the RAM network inhibition was 0.26%.

Consider `CCOC(=O)NC(Nc1ccc(C)cn1)(C(F)(F)F)C(F)(F)F`, for which the growth inhibition in assay [1] was 11.5%; in assay [2], 4.23%. Besides, the viability increase in assay [3] is -1.59%. Further, the viability in assay [4] was 95.2%; in assay [5] it was 100%. For the same compound, the inhibition in assay [6] is 0.545%. Further, in assay [7], the RAM network inhibition is 0.7%.

`Cn1ccnc1SCC(=O)c1cc2ccccc2o1`: the growth inhibition is -6.64% in assay [1] and -0.315% in assay [2]. In assay [3], the viability increase was -2.52%. The results for the viability in assay [4] and in assay [5] were 95.7% and 99.4%, respectively. In addition, in assay [6], the inhibition was 0.57%. In addition, the RAM network inhibition in assay [7] is 1.04%.

As to `Cc1ccc(C(=O)CSC2=NC(N)=C(C#N)C3(CCCCC3)C2C(N)=O)cc1` (stereo not drawn), the growth inhibition was 17.7% in assay [1] and 51% (active) in assay [2]. The viability increase in assay [3] is -4.6%. The viability in assay [4] was 89.6%; in assay [5], 97.6%. In addition, in assay [6], the inhibition was 0.27%. The RAM network inhibition in assay [7] is 9.3%.

As to `COc1cccc(N2CCN(C(=O)CN(C)S(=O)(=O)c3ccc4c(c3)CCC(=O)N4)CC2)c1`, the growth inhibition was -2.86% in assay [1] and -13.8% in assay [2]. For the same compound, in assay [3], the viability increase was -2.87%. The viability in assay [4] is 87.6%; in assay [5] it was 85.5%. In addition, in assay [6], the inhibition is 0.59%. Besides, in assay [7], the RAM network inhibition is 7.09%.

Consider `Cc1cc(NC(=O)CSc2nnc(Cn3c(=O)sc4ccccc43)n2-c2ccccc2C)no1`, for which the results for the growth inhibition in assay [1] and in assay [2] were -0.97% and -2.43%, respectively. Also, in assay [3], the viability increase is -1.05%. Also, the figures for the viability in assay [4] and in assay [5] were 89% and 87%, respectively. In assay [6], the inhibition was 1.27%. For the same compound, the RAM network inhibition in assay [7] is 7.59%.

As for `CCOc1ccc2nc(N3CCCC(C(=O)NCCCN4CCOCC4)C3)sc2c1` (stereo not drawn), the growth inhibition is -10.1% in assay [1] and -15.6% in assay [2]. Moreover, the viability increase in assay [3] was -2.55%. For the same compound, the viability in assay [4] was 86.3%; in assay [5], 92.8%. The inhibition in assay [6] is 1.36%. Moreover, in assay [7], the RAM network inhibition is 0.52%.

Take `COc1ccc(Cn2c(=O)[nH]c3cc(C(=O)NCCCN4CCCC4=O)ccc3c2=O)cc1`: the growth inhibition in assay [1] was -17.7%; in assay [2] it was -12.3%. The viability increase in assay [3] was 0.19%. Also, the results for the viability in assay [4] and in assay [5] were 91.6% and 90.4%, respectively. The inhibition in assay [6] was 0.92%. Moreover, the RAM network inhibition in assay [7] is 1.36%.

For the compound `CCOc1cc(C(=O)NCCN2CCOCC2)cc(OCC)c1OCC`, the figures for the growth inhibition in assay [1] and in assay [2] were -5.59% and -3.11%, respectively. Moreover, in assay [3], the viability increase is -3.76%. In addition, the viability in assay [4] is 91.3%; in assay [5] it was 96.4%. Further, the inhibition in assay [6] is -0.045%. The RAM network inhibition in assay [7] is 2.61%.

With `Cc1cc(-c2nnco2)c(C)n1-c1ccc(F)cc1`, the growth inhibition in assay [1] was -8.75%; in assay [2], -5.7%. Also, the viability increase in assay [3] is -2.15%. Moreover, the viability is 84.2% in assay [4] and 85.3% in assay [5]. The inhibition in assay [6] was 0.83%. Moreover, the RAM network inhibition in assay [7] was 4.69%.

With `Cc1cccc(N2CCN(C(=O)C3CCN(S(=O)(=O)c4cccc5cccnc45)CC3)CC2C)c1` (stereo not drawn), the growth inhibition in assay [1] is -1.53%; in assay [2], -4.12%. In assay [3], the viability increase was -1.38%. For the same compound, the values for the viability in assay [4] and in assay [5] were 69.9% and 67.1%, respectively. For the same compound, the inhibition in assay [6] was 2.65%. For the same compound, in assay [7], the RAM network inhibition is 1.04%.

`CCn1cc(C(=O)NC2CCCCCC2)c(=O)c2cc(S(=O)(=O)N3CCCCC3)ccc21`: the growth inhibition is -3.87% in assay [1] and -20.1% in assay [2]. Moreover, in assay [3], the viability increase was -8.11%. The viability was 72.2% in assay [4] and 69.8% in assay [5]. Also, in assay [6], the inhibition is 0.625%. The RAM network inhibition in assay [7] was 2.45%.

Consider `CC1CN(Cc2nc3c(c(=O)n(C)c(=O)n3C)n2Cc2ccc(Cl)cc2)CC(C)O1` (stereo not drawn), for which the growth inhibition in assay [1] was -3.79%; in assay [2] it was 0.39%. The viability increase in assay [3] is -0.99%. In addition, the figures for the viability in assay [4] and in assay [5] were 91.6% and 91.9%, respectively. Also, in assay [6], the inhibition was 2.13%. The RAM network inhibition in assay [7] is 4.34%.

For the compound `O=C1c2ccccc2C(Nc2ccc(S(=O)(=O)N3CCCCC3)cc2)N1c1ccccn1` (stereo not drawn), the growth inhibition in assay [1] was -3.39%; in assay [2] it was -7.4%. Besides, in assay [3], the viability increase was -4.22%. The viability in assay [4] is 67.8%; in assay [5], 65.4%. Besides, the inhibition in assay [6] was 2.17%. The RAM network inhibition in assay [7] was 3.68%.

In the case of `O=C(O)CSC1c2ccccc2C(=O)N1Cc1ccccc1` (stereo not drawn), the growth inhibition in assay [1] is -13.6%; in assay [2] it was -2.05%. In addition, the viability increase in assay [3] is 2.07%. The viability in assay [4] was 94.4%; in assay [5], 93.7%. In assay [6], the inhibition is 0.06%. Also, in assay [7], the RAM network inhibition was 0.3%.

Consider `COc1ccc(-c2nc(Cn3c(SCc4cccc(F)c4)nc4ccncc43)c(C)o2)cc1OC`, for which the growth inhibition is 4.55% in assay [1] and 30.2% in assay [2]. In addition, the viability increase in assay [3] is -3.1%. Moreover, the viability in assay [4] is 69.9%; in assay [5], 60.1%. For the same compound, in assay [6], the inhibition is 1%. Further, the RAM network inhibition in assay [7] is 3.81%.

In the case of `O=C(Cn1cnc2c(cnn2-c2ccc(Cl)cc2)c1=O)NC1CCCCC1`, the figures for the growth inhibition in assay [1] and in assay [2] were -1.74% and 6.22%, respectively. For the same compound, the viability increase in assay [3] is -3.89%. The viability in assay [4] was 91.3%; in assay [5] it was 91.7%. The inhibition in assay [6] is 3.79%. The RAM network inhibition in assay [7] is 2.4%.

Consider `CCN1CCN(C(=O)Cn2ncc3c2-c2ccccc2OC3)CC1`, for which the growth inhibition is 0.755% in assay [1] and 0.8% in assay [2]. Also, the viability increase in assay [3] was -1.74%. For the same compound, the viability in assay [4] is 106%; in assay [5], 99.9%. Also, in assay [6], the inhibition is 1.14%. Moreover, the RAM network inhibition in assay [7] is 2.81%.

`CCOc1ccc(NC(=O)c2ccc(S(=O)(=O)N(C)C)cc2)cc1`: the growth inhibition in assay [1] is -12.8%; in assay [2], -7.66%. The viability increase in assay [3] was 0.26%. Also, the viability was 102% in assay [4] and 92.4% in assay [5]. Moreover, in assay [6], the inhibition is 1.32%. Further, in assay [7], the RAM network inhibition was 1.71%.

As for `CCOc1cc2[nH]c(=O)n(Cc3ccc(C(=O)NCCOC)cc3)c(=O)c2cc1OCC`, the growth inhibition was -16.2% in assay [1] and -6.54% in assay [2]. In assay [3], the viability increase is -1.54%. Besides, the viability in assay [4] was 97.8%; in assay [5] it was 95.2%. For the same compound, in assay [6], the inhibition is 0.03%. Moreover, the RAM network inhibition in assay [7] is 6.22%.

Turning to `CCOc1ccc(N(CC(=O)Nc2ccc3c(c2)OCCO3)S(=O)(=O)c2c(C)noc2C)cc1`, the growth inhibition in assay [1] is -6.29%; in assay [2], -0.165%. In assay [3], the viability increase is -3.41%. The viability is 81.6% in assay [4] and 87% in assay [5]. In addition, the inhibition in assay [6] was 3.58%. The RAM network inhibition in assay [7] was 4.67%.

Take `Nc1cc(C(=O)c2cccs2)ccc1Cl`: the growth inhibition in assay [1] was -9.76%; in assay [2] it was -0.475%. For the same compound, the viability increase in assay [3] is -1.88%. The viability is 90.9% in assay [4] and 96.7% in assay [5]. The inhibition in assay [6] was 0.165%. The RAM network inhibition in assay [7] was 3.24%.

Regarding `CCOC(=O)N1CCN(C(=O)C2CCCN(c3nc4ccc(OCC)cc4s3)C2)CC1` (stereo not drawn), the growth inhibition in assay [1] was -6.49%; in assay [2], -7.45%. Further, the viability increase in assay [3] was -1.32%. For the same compound, the viability in assay [4] is 90.6%; in assay [5] it was 89.7%. In addition, in assay [6], the inhibition is 0.33%. In addition, the RAM network inhibition in assay [7] is 5.16%.

For the compound `COCCCN1CC23C=CC(O2)C(C(=O)O)C3C1=O` (stereo not drawn), the values for the growth inhibition in assay [1] and in assay [2] were 2.65% and -2.98%, respectively. Moreover, the viability increase in assay [3] was -1.24%. Besides, the viability was 102% in assay [4] and 106% in assay [5]. In addition, the inhibition in assay [6] was -0.105%. Moreover, in assay [7], the RAM network inhibition is 4.16%.
